The source made the active and inactive calls. The rule behind the calls is not given here.
How the values were obtained:
[1] = target: Tyrosine-protein kinase BTK (Homo sapiens, UniProt Q06187); assay: Inhibition of BTK (unknown origin)
[2] = target: T1, Tyrosine-protein kinase ITK/TSK (Homo sapiens, UniProt Q08881); assay: Inhibition of ITK (unknown origin)
T1 sequence (Q08881 whole entry): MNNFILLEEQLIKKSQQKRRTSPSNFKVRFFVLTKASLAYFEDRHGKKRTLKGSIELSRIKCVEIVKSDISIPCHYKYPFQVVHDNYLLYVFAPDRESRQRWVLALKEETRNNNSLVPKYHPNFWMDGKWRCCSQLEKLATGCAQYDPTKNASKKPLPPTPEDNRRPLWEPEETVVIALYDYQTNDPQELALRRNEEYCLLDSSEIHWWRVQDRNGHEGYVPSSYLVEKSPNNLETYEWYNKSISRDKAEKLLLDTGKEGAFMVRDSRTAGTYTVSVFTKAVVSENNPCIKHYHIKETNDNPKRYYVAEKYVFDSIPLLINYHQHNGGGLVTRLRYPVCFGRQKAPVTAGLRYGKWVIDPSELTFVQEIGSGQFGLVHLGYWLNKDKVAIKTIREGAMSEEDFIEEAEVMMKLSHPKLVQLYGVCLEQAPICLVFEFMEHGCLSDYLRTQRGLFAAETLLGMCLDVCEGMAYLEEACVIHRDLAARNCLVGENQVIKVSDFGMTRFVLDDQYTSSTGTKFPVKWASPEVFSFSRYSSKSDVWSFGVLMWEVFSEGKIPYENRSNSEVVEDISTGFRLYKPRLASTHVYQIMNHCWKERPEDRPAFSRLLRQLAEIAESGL

[3] = target: Proto-oncogene tyrosine-protein kinase Src (Homo sapiens, UniProt P12931); assay: Inhibition of SRC (unknown origin)
Sequence of Proto-oncogene tyrosine-protein kinase Src (P12931 2-536 limits assumed): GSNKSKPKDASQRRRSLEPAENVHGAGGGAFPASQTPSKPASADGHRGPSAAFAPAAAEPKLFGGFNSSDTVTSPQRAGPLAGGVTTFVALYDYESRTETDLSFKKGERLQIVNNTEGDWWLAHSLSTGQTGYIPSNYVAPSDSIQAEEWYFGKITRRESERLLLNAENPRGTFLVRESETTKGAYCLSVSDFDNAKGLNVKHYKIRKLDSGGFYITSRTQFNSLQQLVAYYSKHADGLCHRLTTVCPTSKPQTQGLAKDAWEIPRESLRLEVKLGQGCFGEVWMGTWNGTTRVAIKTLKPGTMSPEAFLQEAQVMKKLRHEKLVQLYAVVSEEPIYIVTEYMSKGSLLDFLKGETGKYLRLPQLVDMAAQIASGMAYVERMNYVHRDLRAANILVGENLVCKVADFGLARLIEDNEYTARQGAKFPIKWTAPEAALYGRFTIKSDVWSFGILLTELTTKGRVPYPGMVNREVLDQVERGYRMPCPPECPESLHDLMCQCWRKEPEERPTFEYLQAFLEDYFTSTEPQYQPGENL

CD4+ve Th [4] = assay: Inhibition of anti-CD3/CD28 antibodies-stimulated BALB/c mouse CD4+ T cell activation assessed as reduction in CD25 expression measured after 24 to 48 hrs by flow cytometric analysis; type: functional, tissue-based; conditions: time 24-48 hrs
Procedure, shortened: (§1)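 Purified BALB/c splenic CD4+ T cells (negative selection) stimulated with anti-CD3 plus anti-CD28 in RPMI 1640/10% FBS with compound for 24 or 48 h. Cells Fc-blocked with anti-CD16/CD32, then stained with FITC-CD3, PE-CD25, APC-CD4 and BV421-CD69. Analyzed by flow cytometry. Data as mean ± SD; one-way ANOVA with Dunnett's test.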

[5] = target: Tyrosine-protein kinase HCK (Homo sapiens, UniProt P08631); assay: Inhibition of HCK (unknown origin)
Sequence of Tyrosine-protein kinase HCK (P08631 whole entry): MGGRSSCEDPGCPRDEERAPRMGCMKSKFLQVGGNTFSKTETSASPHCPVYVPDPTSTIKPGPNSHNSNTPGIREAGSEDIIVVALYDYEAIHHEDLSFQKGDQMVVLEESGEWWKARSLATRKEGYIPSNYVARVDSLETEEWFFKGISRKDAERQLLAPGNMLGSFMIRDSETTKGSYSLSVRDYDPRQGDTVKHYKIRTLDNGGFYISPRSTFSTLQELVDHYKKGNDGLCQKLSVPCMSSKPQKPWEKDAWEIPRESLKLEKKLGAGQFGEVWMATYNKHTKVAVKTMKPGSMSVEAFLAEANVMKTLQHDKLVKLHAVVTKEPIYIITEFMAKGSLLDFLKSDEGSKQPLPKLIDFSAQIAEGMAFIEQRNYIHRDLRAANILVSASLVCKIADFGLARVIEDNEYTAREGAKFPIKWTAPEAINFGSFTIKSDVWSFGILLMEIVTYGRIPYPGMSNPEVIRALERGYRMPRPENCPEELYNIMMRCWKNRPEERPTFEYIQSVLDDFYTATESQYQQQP

[6] = target: Tyrosine-protein kinase Lck (Homo sapiens, UniProt P06239); assay: Inhibition of LCK (unknown origin)
Sequence of Tyrosine-protein kinase Lck (P06239 whole entry): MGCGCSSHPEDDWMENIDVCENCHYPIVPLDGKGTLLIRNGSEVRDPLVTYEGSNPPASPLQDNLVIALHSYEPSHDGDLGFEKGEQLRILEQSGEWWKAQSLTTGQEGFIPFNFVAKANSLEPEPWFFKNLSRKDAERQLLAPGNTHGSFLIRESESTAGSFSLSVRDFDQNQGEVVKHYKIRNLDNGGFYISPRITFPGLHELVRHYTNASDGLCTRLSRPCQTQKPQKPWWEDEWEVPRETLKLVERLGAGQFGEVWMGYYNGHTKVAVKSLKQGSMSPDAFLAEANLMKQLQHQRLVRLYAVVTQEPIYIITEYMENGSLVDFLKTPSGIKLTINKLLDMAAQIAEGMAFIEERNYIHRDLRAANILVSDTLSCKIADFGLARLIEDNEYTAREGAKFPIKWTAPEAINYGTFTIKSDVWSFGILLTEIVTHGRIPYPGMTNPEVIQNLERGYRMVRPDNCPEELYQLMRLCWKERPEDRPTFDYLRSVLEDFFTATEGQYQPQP

CD4+ve Th [7] = assay: Inhibition of anti-CD3/CD28 antibodies-stimulated BALB/c mouse CD4+ T cell division measured after 72 hrs by CFSE-labeled flow cytometry; type: functional, tissue-based; conditions: dose 100-400 nM
Procedure, shortened: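 Purified BALB/c CD4+ T cells labeled with CFSE at 37 °C for 5 min and washed in RPMI 1640/20% FBS. Cells cultured with anti-CD3 ([…]) plus anti-CD28 ([…]) in RPMI 1640/10% FBS with compound for 72 h. Division read as CFSE dilution by flow cytometry.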

[8] = target: T2, Tyrosine-protein kinase ZAP-70 (Homo sapiens, UniProt P43403); assay: Inhibition of N-terminal GST-fused human recombinant full length ZAP70 (1 to 619 residues) expressed in baculovirus-infected Sf21 cells using FAM-22 peptide as substrate preincubated with enzyme for 10 mins followed by substrate addition for 30 mins in presence of ATP by caliper mobility shift assay
T2 sequence (P43403 whole entry): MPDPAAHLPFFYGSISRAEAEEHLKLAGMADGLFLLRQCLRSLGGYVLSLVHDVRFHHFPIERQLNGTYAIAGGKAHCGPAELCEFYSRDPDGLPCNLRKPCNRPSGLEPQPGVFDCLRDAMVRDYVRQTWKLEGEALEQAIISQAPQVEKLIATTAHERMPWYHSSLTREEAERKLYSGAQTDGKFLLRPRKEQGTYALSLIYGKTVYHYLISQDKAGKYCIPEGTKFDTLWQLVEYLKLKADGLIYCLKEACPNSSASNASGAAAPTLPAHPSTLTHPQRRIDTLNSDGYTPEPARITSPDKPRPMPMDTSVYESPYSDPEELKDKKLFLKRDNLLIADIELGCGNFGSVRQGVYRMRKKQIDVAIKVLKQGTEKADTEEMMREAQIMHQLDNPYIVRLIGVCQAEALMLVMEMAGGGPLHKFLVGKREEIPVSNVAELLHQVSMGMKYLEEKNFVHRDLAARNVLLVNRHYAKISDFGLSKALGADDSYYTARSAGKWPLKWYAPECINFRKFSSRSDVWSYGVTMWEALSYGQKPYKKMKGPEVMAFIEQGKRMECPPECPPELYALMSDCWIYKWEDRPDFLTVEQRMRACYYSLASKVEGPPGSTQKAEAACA

[9] = target: Tyrosine-protein kinase JAK1 (Homo sapiens, UniProt P23458); assay: Inhibition of JAK1 (unknown origin)
Sequence of Tyrosine-protein kinase JAK1 (P23458 whole entry): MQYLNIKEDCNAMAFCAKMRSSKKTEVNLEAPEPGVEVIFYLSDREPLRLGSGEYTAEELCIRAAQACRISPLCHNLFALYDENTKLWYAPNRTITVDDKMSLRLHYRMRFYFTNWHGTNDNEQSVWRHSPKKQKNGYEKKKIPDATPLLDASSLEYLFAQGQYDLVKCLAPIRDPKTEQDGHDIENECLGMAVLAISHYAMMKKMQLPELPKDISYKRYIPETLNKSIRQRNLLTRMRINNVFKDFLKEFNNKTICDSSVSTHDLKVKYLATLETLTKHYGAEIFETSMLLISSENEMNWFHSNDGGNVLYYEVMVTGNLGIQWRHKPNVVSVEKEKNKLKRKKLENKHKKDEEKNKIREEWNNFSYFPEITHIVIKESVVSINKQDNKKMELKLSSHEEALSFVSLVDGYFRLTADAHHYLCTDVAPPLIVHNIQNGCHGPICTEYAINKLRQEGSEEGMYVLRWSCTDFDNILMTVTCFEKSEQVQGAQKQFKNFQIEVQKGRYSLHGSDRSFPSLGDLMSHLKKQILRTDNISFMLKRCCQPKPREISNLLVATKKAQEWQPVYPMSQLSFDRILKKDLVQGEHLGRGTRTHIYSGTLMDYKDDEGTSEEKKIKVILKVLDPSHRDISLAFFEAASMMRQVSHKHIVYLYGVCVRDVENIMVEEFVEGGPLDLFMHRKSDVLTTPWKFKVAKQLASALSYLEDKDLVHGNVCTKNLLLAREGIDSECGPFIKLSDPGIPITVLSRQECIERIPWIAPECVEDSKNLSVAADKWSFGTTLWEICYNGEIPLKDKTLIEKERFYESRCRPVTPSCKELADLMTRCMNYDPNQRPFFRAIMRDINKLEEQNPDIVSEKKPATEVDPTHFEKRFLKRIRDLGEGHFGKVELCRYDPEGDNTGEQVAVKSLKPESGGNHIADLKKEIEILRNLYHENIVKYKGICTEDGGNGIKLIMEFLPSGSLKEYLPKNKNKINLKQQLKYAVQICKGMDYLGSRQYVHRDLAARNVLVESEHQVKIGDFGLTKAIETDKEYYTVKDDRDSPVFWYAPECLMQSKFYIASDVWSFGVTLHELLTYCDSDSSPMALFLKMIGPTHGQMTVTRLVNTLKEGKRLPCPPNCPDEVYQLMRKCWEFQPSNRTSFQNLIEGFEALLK

[10] = target: Tyrosine-protein kinase ABL1 (Homo sapiens, UniProt P00519); assay: Inhibition of ABL (unknown origin)
CD4+ve Th [11] = assay: Inhibition of anti-CD3/CD28 antibodies stimulated-IL-4 production in BALB/c mouse CD4+ T cells at 100 to 400 nM measured after 48 hrs by ELISA; type: functional, cell-based; conditions: dose 100-400 nM
Procedure, shortened: (§2)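 Supernatants of BALB/c splenic CD4+ T cells, purified by immunomagnetic negative selection (>98% purity). Cells stimulated with anti-CD3 (5 µg/ml) plus anti-CD28 (2 µg/ml) in RPMI 1640 with 10% FBS and penicillin/streptomycin at 37 °C, 5% CO₂. Compound is given from DMSO stock diluted in medium at increasing concentrations for 48 h. Mouse IFN-γ or IL-4 measured by ELISA kit.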

CD4+ve Th [12] = assay: Inhibition of anti-CD3/CD28 antibodies-stimulated BALB/c mouse CD4+ T cell proliferation measured after 48 hrs by [3H]thymidine incorporation based beta scintillation counting analysis; type: functional, tissue-based; conditions: dose 100-400 nM
Procedure, shortened: (§3)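 Purified BALB/c splenic CD4+ T cells stimulated with anti-CD3 plus anti-CD28 in RPMI 1640/10% FBS with compound (DMSO stock diluted in medium). After 48 h, cultures pulsed with [³H]thymidine 0.5 µCi/well. Incorporated radioactivity counted by beta scintillation.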

[13] = Inhibition of anti-CD3/CD28 antibodies-stimulated BALB/c mouse CD4+ T cell activation assessed as frequency of CD4+/CD69+ T cells at 400 nM measured after 24 hrs by flow cytometric analysis (reference value: 2.51%); type: functional, CD4+ve Th; set-up: scale not given: the % may be the effect or the level left; procedure, shortened: as §1
[14] = Inhibition of anti-CD3/CD28 antibodies-stimulated BALB/c mouse CD4+ T cell activation assessed as frequency of CD4+/CD69+ T cells at 400 nM measured after 48 hrs by flow cytometric analysis (reference value: 14.9%); type: functional, CD4+ve Th; set-up: scale not given: the % may be the effect or the level left; procedure, shortened: as §1
CD4+ve Th [15] = assay: Inhibition of anti-CD3/CD28 antibodies stimulated-IFN-gamma production in BALB/c mouse CD4+ T cells at 100 to 400 nM measured after 48 hrs by ELISA; type: functional, cell-based; conditions: dose 100-400 nM; procedure, shortened: as §2
[16] = target: T3, Tyrosine-protein kinase ZAP-70 (Homo sapiens) (UniProt P43403); assay: Covalent binding affinity at C346 residue of N-terminal GST-fused human recombinant full length ZAP70 (1 to 619 residues) expressed in baculovirus-infected Sf21 cells at 55 nM preincubated for 5 mins followed by DTT challenge for 10 mins and measured after 18 hrs following trypsin digestion by mass spectrometry; conditions: time 1095.0 min
T3 sequence (whole entry): T2 sequence (P43403 whole entry)
Procedure, shortened: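 Recombinant ZAP-70 at 75 nM final in assay buffer (0.01% Triton X-100, 50 mM HEPES, 5 mM MgCl₂, 1 mM MnCl₂). Compound added to 55 nM final and incubated 5 min at 28 °C. DTT then added to 2 mM final for 10 min at room temperature. Trypsin digestion at 37 °C for 18 h, stopped with TFA, C18 desalting. Modified sites mapped by nano-LC–MS/MS.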

[17] = target: Tyrosine-protein kinase SYK (Homo sapiens, UniProt P43405); assay: Inhibition of N-terminal GST-fused human recombinant full length SYK (1 to 635 residues) expressed in baculovirus-infected Sf21 cells using FAM-22 peptide as substrate preincubated with enzyme for 10 mins followed by substrate addition for 30 mins in presence of ATP by caliper mobility shift assay
[18] = Inhibition of anti-CD3/CD28 antibodies-stimulated BALB/c mouse CD4+ T cell proliferation at 400 nM measured after 48 hrs by [3H]thymidine incorporation based beta scintillation counting analysis; type: functional; conditions: CD4+ve Th; procedure, shortened: as §3
[19] = target: Non-receptor tyrosine-protein kinase TYK2 (Homo sapiens, UniProt P29597); assay: Inhibition of TYK2 (unknown origin)
Sequence of Non-receptor tyrosine-protein kinase TYK2 (P29597 whole entry): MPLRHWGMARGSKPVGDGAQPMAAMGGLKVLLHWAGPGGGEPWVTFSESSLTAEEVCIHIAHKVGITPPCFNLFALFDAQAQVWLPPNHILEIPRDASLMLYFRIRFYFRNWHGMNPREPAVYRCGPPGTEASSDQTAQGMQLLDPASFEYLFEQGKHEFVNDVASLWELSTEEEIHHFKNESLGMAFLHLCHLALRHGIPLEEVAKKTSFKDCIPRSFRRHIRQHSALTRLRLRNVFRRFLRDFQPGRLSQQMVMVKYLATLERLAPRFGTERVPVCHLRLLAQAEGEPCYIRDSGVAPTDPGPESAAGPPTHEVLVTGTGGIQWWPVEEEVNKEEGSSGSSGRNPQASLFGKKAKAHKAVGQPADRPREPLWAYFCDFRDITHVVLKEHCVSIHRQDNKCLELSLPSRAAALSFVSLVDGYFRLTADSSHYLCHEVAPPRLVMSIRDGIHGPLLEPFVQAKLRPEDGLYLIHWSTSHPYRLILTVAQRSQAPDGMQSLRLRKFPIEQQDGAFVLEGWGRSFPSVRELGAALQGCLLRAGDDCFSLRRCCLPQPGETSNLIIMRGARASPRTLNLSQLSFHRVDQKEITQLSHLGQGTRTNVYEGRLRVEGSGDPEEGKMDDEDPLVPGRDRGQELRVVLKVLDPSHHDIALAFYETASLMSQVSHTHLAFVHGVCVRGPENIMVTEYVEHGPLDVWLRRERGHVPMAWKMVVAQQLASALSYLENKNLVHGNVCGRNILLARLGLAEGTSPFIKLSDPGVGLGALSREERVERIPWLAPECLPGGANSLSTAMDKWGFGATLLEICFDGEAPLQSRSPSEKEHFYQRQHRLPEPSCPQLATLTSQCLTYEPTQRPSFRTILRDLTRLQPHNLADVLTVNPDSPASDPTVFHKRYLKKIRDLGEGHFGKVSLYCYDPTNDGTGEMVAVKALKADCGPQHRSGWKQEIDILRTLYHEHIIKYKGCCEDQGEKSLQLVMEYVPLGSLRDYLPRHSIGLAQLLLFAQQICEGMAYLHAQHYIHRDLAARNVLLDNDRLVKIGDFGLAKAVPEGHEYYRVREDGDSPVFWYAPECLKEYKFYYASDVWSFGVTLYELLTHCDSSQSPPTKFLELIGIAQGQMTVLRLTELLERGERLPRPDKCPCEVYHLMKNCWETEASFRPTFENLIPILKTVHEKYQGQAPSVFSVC

[20] = target: Tyrosine-protein kinase JAK2 (Homo sapiens, UniProt O60674); assay: Inhibition of JAK2 (unknown origin)
[21] = Inhibition of anti-CD3/CD28 antibodies-stimulated BALB/c mouse CD4+ T cell activation assessed as frequency of CD4+/CD69+ T cells at 200 nM measured after 24 hrs by flow cytometric analysis (reference value: 2.51%); type: functional, CD4+ve Th; set-up: scale not given: the % may be the effect or the level left; procedure, shortened: as §1
[22] = Inhibition of anti-CD3/CD28 antibodies-stimulated BALB/c mouse CD4+ T cell activation assessed as frequency of CD4+/CD69+ T cells at 100 nM measured after 24 hrs by flow cytometric analysis (reference value: 2.51%); type: functional, CD4+ve Th; set-up: scale not given: the % may be the effect or the level left; procedure, shortened: as §1
[23] = Inhibition of anti-CD3/CD28 antibodies-stimulated BALB/c mouse CD4+ T cell activation assessed as frequency of CD4+/CD69+ T cells at 200 nM measured after 48 hrs by flow cytometric analysis (reference value: 14.9%); type: functional, CD4+ve Th; set-up: scale not given: the % may be the effect or the level left; procedure, shortened: as §1
[24] = Inhibition of anti-CD3/CD28 antibodies-stimulated BALB/c mouse CD4+ T cell activation assessed as frequency of CD4+/CD69+ T cells at 100 nM measured after 48 hrs by flow cytometric analysis (reference value: 14.9%); type: functional, CD4+ve Th; set-up: scale not given: the % may be the effect or the level left; procedure, shortened: as §1

Sequence of Tyrosine-protein kinase BTK (Q06187 whole entry): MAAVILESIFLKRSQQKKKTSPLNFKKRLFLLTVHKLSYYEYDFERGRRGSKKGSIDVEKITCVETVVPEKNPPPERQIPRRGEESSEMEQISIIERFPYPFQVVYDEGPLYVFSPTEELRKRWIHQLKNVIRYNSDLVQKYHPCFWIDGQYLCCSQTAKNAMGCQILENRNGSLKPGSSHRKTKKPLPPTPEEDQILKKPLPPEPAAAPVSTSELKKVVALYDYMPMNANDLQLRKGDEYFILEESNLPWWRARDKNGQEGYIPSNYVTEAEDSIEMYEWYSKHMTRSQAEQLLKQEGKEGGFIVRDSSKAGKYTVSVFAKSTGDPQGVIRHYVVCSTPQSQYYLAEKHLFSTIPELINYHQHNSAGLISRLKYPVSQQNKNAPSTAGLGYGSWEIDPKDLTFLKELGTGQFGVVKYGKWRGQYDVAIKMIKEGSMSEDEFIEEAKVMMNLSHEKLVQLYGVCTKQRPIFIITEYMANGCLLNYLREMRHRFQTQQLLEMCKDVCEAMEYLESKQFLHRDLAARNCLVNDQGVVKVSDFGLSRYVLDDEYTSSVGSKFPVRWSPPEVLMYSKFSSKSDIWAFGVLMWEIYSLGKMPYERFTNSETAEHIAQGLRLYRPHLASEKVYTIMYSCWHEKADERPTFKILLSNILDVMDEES

IC50 [1]: > 1000 nM
IC50 [2]: > 1000 nM
IC50 [3]: > 1000 nM
IC50 [5]: > 1000 nM
IC50 [6]: > 1000 nM
IC50 [8]: 55 nM
IC50 [9]: > 1000 nM
IC50 [10]: > 1000 nM
Activity [16]: Active
IC50 [17]: > 1000 nM
IC50 [19]: > 1000 nM
IC50 [20]: > 1000 nM
Compound: COc1cc(Nc2nc(NCc3cccc(NC(=O)CCl)c3)n3ccnc3c2C(N)=O)cc(OC)c1
inhibition (CD4+ve Th [4]): Active
inhibition (CD4+ve Th [7]): Dose-Dependent Effect
inhibition (CD4+ve Th [11]): Active
inhibition (CD4+ve Th [12]): Dose-Dependent Effect
Activity [13]: 0.925%
Activity [14]: 3.64%
inhibition (CD4+ve Th [15]): Active
inhibition at 0.4 µM [18]: 100%
Activity [21]: 0.932%
Activity [22]: 1.55%
Activity [23]: 4.47%
Activity [24]: 9.83%

From ChEMBL document CHEMBL4819075, “Discovery of a potent, selective, and covalent ZAP-70 kinase inhibitor” (Eur J Med Chem, 2021)
